Experimental data from ChEMBL document CHEMBL1130433, “Effects of log P and phenyl ring conformation on the binding of 5-phenylhydantoins to the voltage-dependent sodium channel” (J Med Chem, 1997).

These compounds were tested against Sodium channel alpha subunits; brain (Types I, II, III) (Rattus norvegicus, UniProt P04775+P04774+P08104) (assay: Inhibition of [3H]BTX-B binding to Neuronal voltage-dependent sodium channel of rat cerebral cortex synaptoneurosomes).
Format: tissue-based
Summary of the method: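 Ice-cold buffer dilution, GF/C filtration, scintillation counting. Nonspecific binding measured with 300 μM veratridine. Triplicates with a 40 μM DPH control tube. IC50 by Probit analysis, excluding points below 10% or above 90% inhibition.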
Compound O=C1NC(=O)C2(CCc3ccccc32)N1 (centres undefined) has an IC50 of 2112 µM.
O=C1NC(=O)C2(CCCCCc3ccccc32)N1 (centres undefined) gave an IC50 of 251 µM.
In the case of CCN1C(=O)NC(=O)[C@@]1(C)c1ccccc1, the IC50 is reported as 720 µM.
O=C1NC(=O)C2(CCCc3ccccc32)N1 (centres undefined) showed an IC50 of 851 µM.
CCCCC1(c2cccc(C)c2)NC(=O)NC1=O (centres undefined) showed an IC50 of 58 µM.
For CCCCC1(c2ccccc2C)NC(=O)NC1=O (centres undefined), the IC50 was 225 µM.
Work on O=C1NC(=O)C2(CCCCc3ccccc32)N1 (centres undefined) yielded an IC50 of 251 µM.
In the case of CC12C(=O)NC(=O)N1CCc1ccccc12 (centres undefined), the IC50 is reported as 250 µM.
Compound CCCCC1(c2ccc(C)cc2)NC(=O)NC1=O (centres undefined) has an IC50 of 95 µM.
